Activity calls are given as the source filed them. The rule behind the calls is not given here.
Tests used:
[1] = Dissociation constant, pKa of compound; type: physicochemical
[2] = Drug concentration in NOD-SCID mouse plasma at 25 mg/kg, po measured at 6 hrs by LC-MS/MS analysis; type: ADME, organism-based
In short: (§1)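 Male NOD-SCID mice given 25 mg/kg orally in 5% DMSO, 47.5% PEG, 47.5% deionized water with 10% Tween80. Plasma drug levels measured at 0.5, 1, 2, 6 and 24 h; demethylated metabolites also quantified.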

[3] = biological target: T1, Activin receptor type-1 (Homo sapiens, UniProt Q04771); assay: Inhibition of N-terminal GST-his6 tagged human recombinant ALK2 (145 to 509 residues) expressed in Sf9 insect cells in presence of ATP by radiometric kinase assay
T1 sequence (Q04771 whole entry): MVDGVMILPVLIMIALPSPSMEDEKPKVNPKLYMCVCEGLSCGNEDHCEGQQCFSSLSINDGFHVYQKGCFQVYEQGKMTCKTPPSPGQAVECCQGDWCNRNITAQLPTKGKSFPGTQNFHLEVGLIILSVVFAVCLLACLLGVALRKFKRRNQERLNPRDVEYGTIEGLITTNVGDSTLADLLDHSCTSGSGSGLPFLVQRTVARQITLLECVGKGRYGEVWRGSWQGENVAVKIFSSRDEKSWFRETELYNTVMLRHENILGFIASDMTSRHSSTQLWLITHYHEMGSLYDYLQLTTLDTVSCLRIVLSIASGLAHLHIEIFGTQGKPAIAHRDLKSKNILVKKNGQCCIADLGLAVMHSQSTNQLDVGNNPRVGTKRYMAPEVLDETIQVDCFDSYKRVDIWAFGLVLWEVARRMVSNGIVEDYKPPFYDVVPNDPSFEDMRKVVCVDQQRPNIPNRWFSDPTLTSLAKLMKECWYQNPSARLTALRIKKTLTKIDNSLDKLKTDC

[4] = Drug concentration in NOD-SCID mouse plasma at 10 mg/kg, po measured at 2 hrs by LC-MS/MS analysis; type: ADME, organism-based
In short: (§2)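 Male NOD-SCID mice dosed orally at 10 mg/kg. Plasma and brain concentrations of parent and demethylated metabolites measured at 2 and 4 h. Kp = Cbrain/Cplasma at 4 h.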

[5] = Drug concentration in NOD-SCID mouse plasma at 25 mg/kg, po measured at 0.5 hrs by LC-MS/MS analysis; type: ADME, organism-based; in short: as §1
[6] = Metabolic stability in CD-1 mouse liver microsome at 1 uM in presence of NADPH-regeneration system incubated for 60 mins by LC/MS analysis; type: ADME; details: liver microsomes, read-out: Stability
In short: (§3)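 Compound 1 μM final (0.1% DMSO) in 0.1 M potassium phosphate pH 7.4 with male CD-1 mouse or pooled human liver microsomes at 0.5 mg/mL protein plus NADPH-regeneration mix. Sampled at 0 and 60 min at 37 °C, in duplicate. Parent remaining by LC/MS peak area.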

[7] = Apparent permeability across apical to basolateral side in human Caco-2 cells incubated for 2 hrs by LC/MS analysis; type: ADME, cell-based
In short: (§4)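 Caco-2 (C2BBE1) cells seeded 40,000/well on 1.0 μm PET inserts, grown 21–22 days; HBSS with 10 mM HEPES, 15 mM glucose, pH 7.4. Compound 5 μM in donor (0.1% DMSO), receiver with 1% BSA; 2 h at 37 °C shaking. Metoprolol, atenolol, Lucifer yellow, digoxin controls. LC/MS peak areas; two technical replicates; efflux ratio = Papp B-A / Papp A-B.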

[8] = Drug concentration in NOD-SCID mouse plasma at 25 mg/kg, po measured at 1 hrs by LC-MS/MS analysis; type: ADME, organism-based; in short: as §1
[9] = biological target: T1, Activin receptor type-1; assay: Inhibition of ALK2 in human HEK293 cells using NanoGlo as substrate incubated for 2 hrs by NanoBRET assay; type: cell-based
[10] = Apparent permeability across basolateral to apical side in human Caco-2 cells incubated for 2 hrs by LC/MS analysis; type: ADME, cell-based; in short: as §4
[11] = Ratio of drug concentration in brain to plasma in NOD-SCID mouse brain at 10 mg/kg, po measured at 4 hrs by LC-MS/MS analysis; type: ADME, organism-based; details: read-out: BPR; in short: as §2
[12] = Metabolic stability in human liver microsome at 1 uM in presence of NADPH-regeneration system incubated for 60 mins by LC/MS analysis; type: ADME; details: liver microsomes, read-out: Stability; in short: as §3
[13] = Drug concentration in NOD-SCID mouse brain at 10 mg/kg, po measured at 2 hrs by LC-MS/MS analysis; type: ADME, organism-based; details: read-out: Ct; in short: as §2
[14] = Drug concentration in NOD-SCID mouse brain at 10 mg/kg, po measured at 4 hrs by LC-MS/MS analysis; type: ADME, organism-based; details: read-out: Ct; in short: as §2
[15] = Drug concentration in NOD-SCID mouse plasma at 25 mg/kg, po measured at 2 hrs by LC-MS/MS analysis; type: ADME, organism-based; in short: as §1
[16] = Drug concentration in NOD-SCID mouse plasma at 10 mg/kg, po measured at 4 hrs by LC-MS/MS analysis; type: ADME, organism-based; in short: as §2
[17] = biological target: TRAF2 and NCK-interacting protein kinase (Homo sapiens) (UniProt Q9UKE5); assay: Inhibition of human recombinant TNIK (1 to 367 residues) using RLGRDKYKTLRQI as substrate incubated for 40 mins by scintillation based radiometric LeadHunter assay
[18] = biological target: Tyrosine-protein kinase Lyn (Homo sapiens) (UniProt P07948); assay: Inhibition of full length human recombinant LYN (1 to 367 residues) using poly Glu as substrate incubated for 40 mins by scintillation based radiometric LeadHunter assay
[19] = tested on: Epidermal growth factor receptor (Homo sapiens), P00533 [L861Q]; assay: Inhibition of human EGFR L861Q mutant (696 to end residues) using poly Glu as substrate incubated for 40 mins by scintillation based radiometric LeadHunter assay
[20] = tested on: Epidermal growth factor receptor (Homo sapiens), P00533 [L858R]; assay: Inhibition of human EGFR L858R mutant (696 to end residues) using poly Glu as substrate incubated for 40 mins by scintillation based radiometric LeadHunter assay
[21] = biological target: Epithelial discoidin domain-containing receptor 1 (Homo sapiens) (UniProt Q08345); assay: Inhibition of human recombinant DDR1 (492 to end residues) using KKKSPGEYVNIEF as substrate incubated for 40 mins by scintillation based radiometric LeadHunter assay
[22] = biological target: Protein-tyrosine kinase 6 (Homo sapiens) (UniProt Q13882); assay: Inhibition of full length human recombinant BRK using poly Glu as substrate incubated for 40 mins by scintillation based radiometric LeadHunter assay
[23] = Drug concentration in NOD-SCID mouse plasma at 25 mg/kg, po measured at 24 hrs by LC-MS/MS analysis; type: ADME, organism-based; in short: as §1
[24] = biological target: Receptor-interacting serine/threonine-protein kinase 2 (Homo sapiens) (UniProt O43353); assay: Inhibition of human recombinant RIPK2 (1 to 299 residues) incubated for 120 mins in presence of ATP by scintillation based radiometric LeadHunter assay
[25] = biological target: Epithelial discoidin domain-containing receptor 1 (Homo sapiens) (UniProt Q08345); assay: Inhibition of human recombinant DDR1 (492 to end residues) using KKKSPGEYVNIEF as substrate at 1 uM incubated for 40 mins by scintillation based radiometric LeadHunter assay relative to control
[26] = biological target: TRAF2 and NCK-interacting protein kinase (Homo sapiens) (UniProt Q9UKE5); assay: Inhibition of human recombinant TNIK (1 to 367 residues) using RLGRDKYKTLRQI as substrate at 1 uM incubated for 40 mins by scintillation based radiometric LeadHunter assay relative to control

Chain of Epithelial discoidin domain-containing receptor 1 (Homo sapiens) (Q08345 whole entry, the tested form may be a part): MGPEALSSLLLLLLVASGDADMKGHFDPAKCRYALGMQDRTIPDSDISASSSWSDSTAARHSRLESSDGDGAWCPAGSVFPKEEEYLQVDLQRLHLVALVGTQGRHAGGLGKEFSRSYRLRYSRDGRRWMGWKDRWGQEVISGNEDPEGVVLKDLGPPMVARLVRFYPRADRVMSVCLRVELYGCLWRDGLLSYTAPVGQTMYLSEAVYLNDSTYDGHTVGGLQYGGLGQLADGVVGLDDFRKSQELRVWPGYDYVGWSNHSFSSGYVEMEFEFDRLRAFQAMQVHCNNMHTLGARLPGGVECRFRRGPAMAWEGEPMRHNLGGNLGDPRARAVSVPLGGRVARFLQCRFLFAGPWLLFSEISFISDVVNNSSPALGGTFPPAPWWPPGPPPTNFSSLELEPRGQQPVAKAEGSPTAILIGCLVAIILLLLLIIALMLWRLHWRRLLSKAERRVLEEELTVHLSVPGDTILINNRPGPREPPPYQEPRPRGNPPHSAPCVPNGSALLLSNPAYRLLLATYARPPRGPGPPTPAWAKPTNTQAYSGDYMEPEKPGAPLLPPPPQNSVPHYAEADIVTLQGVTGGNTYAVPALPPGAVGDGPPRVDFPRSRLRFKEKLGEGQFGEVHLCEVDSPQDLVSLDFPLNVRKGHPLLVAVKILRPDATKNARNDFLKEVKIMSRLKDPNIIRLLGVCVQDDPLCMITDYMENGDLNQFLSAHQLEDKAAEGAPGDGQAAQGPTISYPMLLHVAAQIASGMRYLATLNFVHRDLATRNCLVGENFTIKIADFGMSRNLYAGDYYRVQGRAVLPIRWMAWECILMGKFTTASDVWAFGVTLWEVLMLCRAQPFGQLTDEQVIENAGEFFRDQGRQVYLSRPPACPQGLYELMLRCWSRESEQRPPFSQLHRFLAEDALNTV
Chain of TRAF2 and NCK-interacting protein kinase (Homo sapiens) (Q9UKE5 whole entry, looked up, the tested form may be a part): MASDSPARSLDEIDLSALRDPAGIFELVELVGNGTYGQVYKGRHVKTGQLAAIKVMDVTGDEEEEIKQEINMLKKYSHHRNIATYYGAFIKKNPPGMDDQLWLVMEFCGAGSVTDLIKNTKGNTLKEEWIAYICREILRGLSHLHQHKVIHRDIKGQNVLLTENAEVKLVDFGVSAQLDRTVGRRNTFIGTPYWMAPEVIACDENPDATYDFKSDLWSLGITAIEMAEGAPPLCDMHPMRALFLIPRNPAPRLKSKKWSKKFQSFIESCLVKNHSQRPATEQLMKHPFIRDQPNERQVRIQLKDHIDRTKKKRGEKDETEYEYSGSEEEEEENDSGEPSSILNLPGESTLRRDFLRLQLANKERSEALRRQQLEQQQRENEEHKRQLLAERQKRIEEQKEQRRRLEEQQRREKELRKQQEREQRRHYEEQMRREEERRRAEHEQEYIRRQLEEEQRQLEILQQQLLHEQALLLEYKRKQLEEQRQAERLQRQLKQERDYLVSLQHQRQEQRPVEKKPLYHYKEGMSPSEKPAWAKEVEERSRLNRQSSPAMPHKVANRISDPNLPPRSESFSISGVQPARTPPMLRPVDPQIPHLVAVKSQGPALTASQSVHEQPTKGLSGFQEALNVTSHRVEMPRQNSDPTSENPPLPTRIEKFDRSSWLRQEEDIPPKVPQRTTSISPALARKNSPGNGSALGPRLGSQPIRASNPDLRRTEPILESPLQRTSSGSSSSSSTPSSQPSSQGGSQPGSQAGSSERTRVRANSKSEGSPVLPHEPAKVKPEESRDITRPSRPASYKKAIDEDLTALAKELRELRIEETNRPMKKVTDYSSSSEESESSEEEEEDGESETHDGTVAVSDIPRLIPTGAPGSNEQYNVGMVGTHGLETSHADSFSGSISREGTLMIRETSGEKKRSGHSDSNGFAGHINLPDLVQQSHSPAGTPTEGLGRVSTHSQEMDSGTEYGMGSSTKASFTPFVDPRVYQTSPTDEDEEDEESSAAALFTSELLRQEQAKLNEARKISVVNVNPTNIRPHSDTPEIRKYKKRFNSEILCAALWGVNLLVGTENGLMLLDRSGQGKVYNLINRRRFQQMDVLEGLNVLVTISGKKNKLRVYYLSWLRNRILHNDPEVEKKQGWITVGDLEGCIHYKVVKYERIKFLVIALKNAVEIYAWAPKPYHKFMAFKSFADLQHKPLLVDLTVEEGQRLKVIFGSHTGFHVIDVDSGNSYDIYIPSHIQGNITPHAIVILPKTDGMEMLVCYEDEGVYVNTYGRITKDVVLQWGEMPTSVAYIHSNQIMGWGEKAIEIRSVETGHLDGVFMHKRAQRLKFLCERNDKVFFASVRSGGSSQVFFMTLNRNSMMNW
Chain of Epidermal growth factor receptor (Homo sapiens), P00533 [L861Q] (P00533 whole entry L861Q): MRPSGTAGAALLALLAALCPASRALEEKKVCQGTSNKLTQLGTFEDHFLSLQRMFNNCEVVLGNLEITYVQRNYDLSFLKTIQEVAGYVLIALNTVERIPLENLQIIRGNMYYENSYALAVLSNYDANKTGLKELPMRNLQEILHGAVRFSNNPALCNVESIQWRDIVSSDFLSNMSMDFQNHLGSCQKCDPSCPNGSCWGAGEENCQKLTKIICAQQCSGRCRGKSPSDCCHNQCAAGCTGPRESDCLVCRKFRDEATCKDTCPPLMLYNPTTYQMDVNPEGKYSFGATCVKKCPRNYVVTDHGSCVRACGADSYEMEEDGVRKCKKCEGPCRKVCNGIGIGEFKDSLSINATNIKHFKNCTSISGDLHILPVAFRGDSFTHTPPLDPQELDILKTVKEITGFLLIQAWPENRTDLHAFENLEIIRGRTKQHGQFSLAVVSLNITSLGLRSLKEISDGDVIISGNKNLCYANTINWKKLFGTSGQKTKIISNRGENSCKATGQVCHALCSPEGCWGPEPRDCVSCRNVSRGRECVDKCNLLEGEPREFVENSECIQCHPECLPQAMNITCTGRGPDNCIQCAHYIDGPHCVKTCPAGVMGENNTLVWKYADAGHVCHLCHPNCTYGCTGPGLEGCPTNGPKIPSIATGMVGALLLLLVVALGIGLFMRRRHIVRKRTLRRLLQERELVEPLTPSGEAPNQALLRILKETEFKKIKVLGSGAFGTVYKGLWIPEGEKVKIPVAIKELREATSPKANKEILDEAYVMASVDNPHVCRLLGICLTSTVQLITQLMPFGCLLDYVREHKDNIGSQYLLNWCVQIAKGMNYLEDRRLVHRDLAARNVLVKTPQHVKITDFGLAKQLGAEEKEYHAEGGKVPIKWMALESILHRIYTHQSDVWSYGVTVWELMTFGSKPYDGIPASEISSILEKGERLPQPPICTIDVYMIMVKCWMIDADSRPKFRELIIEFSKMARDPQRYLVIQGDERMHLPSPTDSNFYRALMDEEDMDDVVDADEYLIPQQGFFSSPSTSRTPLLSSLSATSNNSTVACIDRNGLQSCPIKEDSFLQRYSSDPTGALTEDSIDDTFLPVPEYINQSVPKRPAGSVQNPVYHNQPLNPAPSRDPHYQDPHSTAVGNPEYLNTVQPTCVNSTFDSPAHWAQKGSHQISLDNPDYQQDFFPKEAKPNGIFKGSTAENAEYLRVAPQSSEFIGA
Chain of Tyrosine-protein kinase Lyn (Homo sapiens) (P07948 2-512 limits assumed): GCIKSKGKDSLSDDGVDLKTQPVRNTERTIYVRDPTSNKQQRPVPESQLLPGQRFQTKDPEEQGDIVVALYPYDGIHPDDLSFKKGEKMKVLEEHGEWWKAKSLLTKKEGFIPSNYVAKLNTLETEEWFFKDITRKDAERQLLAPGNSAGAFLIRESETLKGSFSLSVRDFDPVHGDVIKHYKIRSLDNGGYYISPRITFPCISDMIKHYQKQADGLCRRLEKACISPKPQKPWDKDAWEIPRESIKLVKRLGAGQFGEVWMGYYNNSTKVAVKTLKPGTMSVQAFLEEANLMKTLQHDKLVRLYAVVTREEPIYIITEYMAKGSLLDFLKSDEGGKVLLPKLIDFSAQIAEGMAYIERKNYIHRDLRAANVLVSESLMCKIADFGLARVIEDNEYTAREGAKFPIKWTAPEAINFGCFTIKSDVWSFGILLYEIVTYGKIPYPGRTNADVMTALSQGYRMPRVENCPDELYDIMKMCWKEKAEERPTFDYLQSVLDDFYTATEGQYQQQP
Chain of Protein-tyrosine kinase 6 (Homo sapiens) (Q13882 whole entry, looked up): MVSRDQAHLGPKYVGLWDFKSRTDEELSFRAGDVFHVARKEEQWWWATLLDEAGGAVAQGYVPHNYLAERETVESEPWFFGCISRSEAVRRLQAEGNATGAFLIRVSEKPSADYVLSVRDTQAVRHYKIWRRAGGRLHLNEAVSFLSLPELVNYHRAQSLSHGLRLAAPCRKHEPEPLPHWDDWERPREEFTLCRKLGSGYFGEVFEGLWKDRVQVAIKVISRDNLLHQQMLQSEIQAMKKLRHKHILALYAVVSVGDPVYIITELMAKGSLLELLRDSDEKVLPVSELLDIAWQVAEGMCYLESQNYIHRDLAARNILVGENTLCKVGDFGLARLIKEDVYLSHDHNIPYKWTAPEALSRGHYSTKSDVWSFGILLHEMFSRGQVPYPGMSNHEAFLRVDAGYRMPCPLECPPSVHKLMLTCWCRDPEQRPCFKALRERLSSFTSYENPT
Chain of Receptor-interacting serine/threonine-protein kinase 2 (Homo sapiens) (O43353 whole entry, the tested form may be a part): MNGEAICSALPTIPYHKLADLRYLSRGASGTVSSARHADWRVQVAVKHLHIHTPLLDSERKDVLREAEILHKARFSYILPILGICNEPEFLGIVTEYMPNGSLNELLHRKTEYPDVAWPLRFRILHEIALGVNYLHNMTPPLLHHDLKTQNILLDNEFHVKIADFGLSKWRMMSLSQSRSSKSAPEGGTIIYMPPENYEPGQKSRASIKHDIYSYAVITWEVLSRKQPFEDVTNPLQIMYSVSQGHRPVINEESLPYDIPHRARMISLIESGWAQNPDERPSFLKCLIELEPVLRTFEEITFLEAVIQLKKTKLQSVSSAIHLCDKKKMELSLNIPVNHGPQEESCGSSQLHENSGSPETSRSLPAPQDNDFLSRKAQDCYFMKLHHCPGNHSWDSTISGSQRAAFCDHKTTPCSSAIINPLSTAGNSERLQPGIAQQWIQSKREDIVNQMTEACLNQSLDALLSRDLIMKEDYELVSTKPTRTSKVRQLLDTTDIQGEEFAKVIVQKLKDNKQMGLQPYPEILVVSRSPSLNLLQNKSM

pKa [1]	concentration at 6 h [2]	IC50 [3]	concentration at 2 h [4]	concentration at 0.5 h [5]	remaining at 1 h, 1 µM [6]	Papp A→B at 2 h [7]	concentration at 1 h [8]	IC50 [9]	Papp B→A at 2 h [10]	Kp at 4 h [11]	remaining at 1 h, 1 µM [12]	concentration at 2 h [13]	concentration at 4 h [14]	concentration at 2 h [15]	concentration at 4 h [16]	concentration at 24 h [23]	SMILES	also measured
8.54	2230 nM	2 nM	980 nM	3650 nM	10.3%	13.9 ×10⁻⁶ cm/s	5050 nM	15 nM	11.5 ×10⁻⁶ cm/s	3.7	21.2%	2410 nM	1470 nM	3530 nM	393 nM		COc1cc(-c2cncc3c2CCOc2cc(N4CCN(C)CC4)ccc2-3)cc(OC)c1OC	
		13 nM			0.9%	8.3 ×10⁻⁶ cm/s		45 nM	9 ×10⁻⁶ cm/s		34.8%						COc1cc(-c2cncc3c2COc2cc(N4CCN(C)CC4)ccc2-3)cc(OC)c1OC	
		3 nM			4.3%	16.5 ×10⁻⁶ cm/s		7 nM	13.6 ×10⁻⁶ cm/s		29.7%						COc1cc(-c2cncc3c2COCc2cc(N4CCN(C)CC4)ccc2-3)cc(OC)c1OC	
	1260 nM	3 nM		323 nM	98.6%	0.8 ×10⁻⁶ cm/s	466 nM	11 nM	4.2 ×10⁻⁶ cm/s		73.2%			523 nM		336 nM	COc1cc(-c2cncc3c2CN(C)Cc2cc(N4CCNCC4)ccc2-3)cc(OC)c1OC	inhibition [17]: Active; inhibition [18]: Active; inhibition [19]: Active; inhibition [20]: Active; inhibition [21]: Active; inhibition [22]: Active; inhibition [24]: Active
8.6	13400 nM		5250 nM	3020 nM			4280 nM			0.3		2320 nM	888 nM	7490 nM	2680 nM	1540 nM	COc1cc(-c2cncc(-c3ccc(N4CCNCC4)cc3)c2C)cc(OC)c1OC	inhibition [25]: 100%; inhibition [26]: 100%
		609 nM			9.5%	4 ×10⁻⁶ cm/s		> 10000 nM	2.5 ×10⁻⁶ cm/s		37.4%						COc1cc(-c2cncc3c2oc2cc(N4CCN(C)CC4)ccc23)cc(OC)c1OC	
	1890 nM	2 nM		729 nM	70.9%	5.3 ×10⁻⁶ cm/s	1070 nM	6 nM	11.6 ×10⁻⁶ cm/s		66.5%			1120 nM		63 nM	COc1cc(-c2cncc3c2CCOc2cc(N4CCNCC4)ccc2-3)cc(OC)c1OC	
		2 nM			75.7%	4.2 ×10⁻⁶ cm/s		5 nM	9.4 ×10⁻⁶ cm/s		62.3%						COc1cc(-c2cncc3c2COCc2cc(N4CCNCC4)ccc2-3)cc(OC)c1OC	
8.12	300 nM	7 nM	75 nM	134 nM	65%	1.5 ×10⁻⁶ cm/s	254 nM	18 nM	2.5 ×10⁻⁶ cm/s	75.6	58.3%	4130 nM	3250 nM	277 nM	43 nM	17 nM	COc1cc(-c2cncc3c2CN(C)Cc2cc(N4CCN(C)CC4)ccc2-3)cc(OC)c1OC	
